Assay results: ChEMBL document CHEMBL1955718, “Discovery of new orally effective analgesic and anti-inflammatory hybrid furoxanyl N-acylhydrazone derivatives” (Bioorg Med Chem, 2012)

Tests used:
[1] = Cytotoxicity against mouse […] cells after 48 hrs by MTT assay; type: cell-based
In short: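 J774 macrophages in DMEM (4 mM L-glutamine, 10% heat-inactivated FBS) were seeded at 1 × 10^5 cells/well and grown for 48 h at 37 °C, 5% CO2. They were then exposed to compounds at 25–400 µM for 48 h. MTT (0.1 mg/mL final) was added for 3 h, formazan was dissolved in DMSO/glycine buffer pH 10.5, and absorbance was read at 560 nm to give an IC50.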

[2] = Cytotoxicity against human HT-29 cells expressing NF-kappaB-hrGFP assessed as highest non-cytotoxic dose for 100% cell survival after 24 hrs by MTT assay; type: cell-based; conditions: read-out: Activity
In short: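 HT-29 cells stably carrying pNF-κB-hrGFP, seeded at 0.5 × 10^6/mL in DMEM with 10% FBS, grown 24 h at 37 °C, 5% CO2. Compounds added in DMSO (<0.5% v/v final) at 12.5–400 µM for 24 h. Viability by MTT reduction (2 h), formazan dissolved in DMSO/glycine buffer, read at 560 nm.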

HT-29 [3] = assay: Inhibition of TNF-alpha-induced NFkappaB activation expressed in human HT-29 cells coexpressing hrGFP at 50 uM after 24 hrs by propidium iodide staining-based flow cytometric analysis relative to control; type: cell-based
In short: (§1)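 HT-29 cells stably expressing NF-κB-driven hrGFP given compound (DMSO <0.5%) for 2 h at the maximum non-cytotoxic concentration, then TNF-α at 3 ng/mL final for 18–24 h. Cells trypsinised and stained with propidium iodide; 5000 events gated on FSC/SSC. The %GFP-positive among PI-excluding live cells is normalised to TNF-α/DMSO control, ± SD.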

HT-29 [4] = assay: Pro-inflammatory activity in NFkappaB-GFP transfected human HT-29 cells at 25 to 400 uM after 24 hrs by propidium iodide staining-based flow cytometric analysis; type: ADME, cell-based; conditions: ht-29, 24 h
In short: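 Reporter HT-29-NF-κB-hrGFP cells given compound alone, without TNF-α, for 18–24 h at 37 °C after the same 2 h pre-incubation. GFP-positive live (propidium iodide-excluding) cells counted by flow cytometry; IL-8 in supernatant measured by bead-based flow cytometry.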

Glycine max = assay: Inhibition of soybean lipoxygenase using arachidonic acid as substrate at 50 uM
In short: (§2)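 Soybean 15-lipoxygenase kit assay, arachidonic acid substrate, H2O2 as lipoxygenating agent in 0.1 M Tris-HCl pH 7.4. Single-point screen at 50 µM. IC50 found by varying concentration over 10–100 µM. Quercetin at 4 µM as positive control; duplicate means; Student t-test.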

HT-29 [5] = assay: Inhibition of TNFalpha-induced NF-kappaB activation expressed in human HT-29 cells coexpressing hrGFP at 100 uM after 24 hrs by propidium iodide staining-based flow cytometric analysis relative to control; type: cell-based; in short: as §1
Rattus norvegicus = assay: Antiinflammatory activity in albino rat assessed as inhibition of carrageenan-induced paw edema at 100 umol/kg, po administered 1 hr before carrageenan challenge measured after 3 hrs by plethysmometric analysis relative to control; type: functional
In short: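 Albino rats of both sexes (150–200 g) were dosed orally as a suspension in 1% Tween 80 in saline, with vehicle controls. After 1 h, 0.1 mL 1% carrageenan or saline was injected subplantar. Paw volume was read by glass plethysmometer at 3 h. Edema = carrageenan-paw minus saline-paw volume; % inhibition vs vehicle; Student t-test.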

Mus musculus [6] = assay: Analgesic activity in albino mouse assessed as inhibition of acetic acid-induced abdominal constriction at 100 umol/kg, po administered 1 hr before acetic acid challenge measured after 60 mins relative to control; type: functional; conditions: Abdomen
In short: (§3)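 Albino mice of both sexes (18–23 g) were dosed orally as a suspension in 5% arabic gum in saline, with vehicle controls. After 1 h they received 0.6% acetic acid ip (0.1 mL/10 g). Constrictions were counted for 20 min starting 10 min after injection. Data are % inhibition vs vehicle, mean ± SEM, Student t-test.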

HT-29 [7] = assay: Inhibition of NF-kappaB activation expressed in human HT-29 cells assessed as inhibition of TNFalpha-stimulated IL8 release at 100 uM after 24 hrs by flow cytometric analysis relative to control; type: cell-based
In short: (§4)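 Reporter HT-29-NF-κB-hrGFP cells pretreated 2 h with compound (DMSO <0.5%) at the highest concentration with 100% survival, then stimulated with TNF-α (3 ng/mL final) for 18–24 h at 37 °C. IL-8 in clarified supernatant measured by flow cytometric bead assay (500 events). Expressed as % of TNF-α/DMSO control ± SD; thalidomide as reference.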

[8] = Inhibition of soybean lipoxygenase using arachidonic acid as substrate; parameters: species or system Glycine max; in short: as §2
HT-29 [9] = assay: Inhibition of TNFalpha-induced NF-kappaB activation expressed in human HT-29 cells coexpressing hrGFP at 400 uM after 24 hrs by propidium iodide staining-based flow cytometric analysis relative to control; type: cell-based; in short: as §1
HT-29 [10] = assay: Inhibition of NF-kappaB activation expressed in human HT-29 cells assessed as inhibition of TNFalpha-stimulated IL8 release at 400 uM after 24 hrs by flow cytometric analysis relative to control; type: cell-based; in short: as §4
[11] = Induction of NO release in 0.1 M Tris-HCl and 0.1 mM DTPA at pH 8.3 measured for 20 mins in presence of cysteine; type: physicochemical; conditions: buffer, pH 8.3, 20 min
In short: (§5)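 Electrochemical NO detection with an ISO-NOP sensor. Compounds in DMSO added to 0.1 M Tris-HCl, 0.1 mM DTPA at pH 7.4 or 8.3. Cysteine (300 or 100 µM) added and NO recorded for 20 min at 25 or 37 °C; compound:Cys ratio 1:1 at 25 °C, with 3:1 and 37 °C runs also made.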

[12] = Induction of NO release in 0.1 M Tris-HCl and 0.1 mM DTPA at pH 7.4 measured for 20 mins in presence of cysteine; type: physicochemical; conditions: buffer, pH 7.4, 20 min; in short: as §5
Mus musculus [13] = assay: Analgesic activity in albino mouse assessed as inhibition of acetic acid-induced abdominal constriction at 100 umol/kg, po administered 1 hr before acetic acid challenge measured after 30 mins relative to control; type: functional; conditions: Abdomen; in short: as §3
HT-29 [14] = assay: Inhibition of NF-kappaB activation expressed in human HT-29 cells assessed as inhibition of TNFalpha-stimulated IL8 release at 50 uM after 24 hrs by flow cytometric analysis relative to control; type: cell-based; in short: as §4

Row | Compound | IC50 [1] [µM] | MNTC at 24 h [2] [µM] | NF-kappaB activation (% of TNF-alpha control) (HT-29 [3]) [%] | Activity (HT-29 [4]) | inhibition (Glycine max) [%] | NF-kappaB activity (% of TNF-alpha control) (HT-29 [5]) [%] | inhibition in vivo at 100 µmol/kg (Rattus norvegicus) [%] | inhibition in vivo at 100 µmol/kg (Mus musculus [6]) [%] | inhibition (HT-29 [7]) [%] | IC50 [8] [µM] | NF-kappaB activity (GFP-positive cells), % of TNF-alpha control (HT-29 [9]) [%] | inhibition (HT-29 [10]) [%] | Activity [11] [nM/min] | Activity [12] [nM/min] | inhibition in vivo at 100 µmol/kg (Mus musculus [13]) [%] | inhibition (HT-29 [14]) [%]
1 | NNC(=O)c1ccc2c(c1)OCO2 | > 400 | 50 | 118 | Non-toxic |  |  |  |  |  |  |  |  |  |  |  | 
2 | Cc1c(/C=N/NC(=O)c2cnn(-c3ccccc3)c2)no[n+]1[O-] (mixture of isomers) | 295 | 100 |  | Non-toxic | 0 | 80 |  |  |  |  |  |  |  |  |  | 
3 | Cc1c(C(=O)N/N=C/c2cccs2)no[n+]1[O-] | > 400 | 100 |  | Non-toxic | 10 | 122 | 0 | 14 | 75 | > 100 |  |  |  |  |  | 
4 | Cc1c(/C=N/NC(=O)c2ccc3c(c2)OCO3)no[n+]1[O-] | 132 | 400 |  | Non-toxic |  |  |  |  |  |  | 102 | 106 |  |  |  | 
5 | Cc1c(/C=N/NC(=O)c2no[n+]([O-])c2C)no[n+]1[O-] | > 400 | 100 |  | Non-toxic | 55 | 127 | 10 | 14 | 65 | 50 |  |  |  |  |  | 
6 | Cc1c(C(=O)N/N=C/c2ccc([N+](=O)[O-])o2)no[n+]1[O-] | 96 | 100 |  | Non-toxic |  | 136 | 14 | 13 | 48 |  |  |  |  |  |  | 
7 | COc1cc(/C=N/NC(=O)c2no[n+]([O-])c2C)ccc1O | > 400 | 100 |  | Non-toxic | 1 | 149 |  |  | 77 |  |  |  | 0 |  |  | 
8 | Cc1nc2ccccn2c1C(=O)N/N=C/c1c(-c2ccccc2)no[n+]1[O-] | 56 | 400 |  | Non-toxic | 0 |  | 18 | 14 |  |  | 32 | 38 | 0 | 0 | 2 | 
9 | Cc1nc2ccccn2c1C(=O)N/N=C/c1no[n+]([O-])c1C | > 400 | 400 |  | Non-toxic |  |  |  |  |  |  | 120 | 77 |  |  |  | 
10 | Cc1c(C(=O)N/N=C/c2ccco2)no[n+]1[O-] | > 400 | 100 |  | Non-toxic | 0 | 99 |  |  | 82 |  |  |  |  |  |  | 
11 | Cc1c(C(=O)N/N=C/c2ccc3no[n+]([O-])c3c2)no[n+]1[O-] | > 400 | 400 |  | Non-toxic |  |  |  |  |  |  | 121 | 68 |  |  |  | 
12 | O=C(N/N=C/c1ccc2no[n+]([O-])c2c1)c1ccc2c(c1)OCO2 | 141 | 400 |  | Non-toxic | 55 |  |  |  |  | 50 | 87 | 64 | 0 |  |  | 
13 | Cc1c(C(=O)N/N=C/c2ccc(Br)cc2)no[n+]1[O-] | 162 | 100 |  | Non-toxic | 0 | 126 | 0 | 23 | 61 |  |  |  |  |  |  | 
14 | COc1ccc(/C=N/NC(=O)c2no[n+]([O-])c2C)cc1OC | > 400 | 400 |  | Non-toxic | 0 |  | 4 | 17 |  |  | 120 | 68 |  |  |  | 
15 | Cc1c(C(=O)N/N=C/c2ccc(C(F)(F)F)cc2)no[n+]1[O-] | > 400 | 400 |  | Non-toxic | 55 |  |  |  |  | 50 | 55 |  |  |  |  | 
16 | O=C(N/N=C/c1ccc2no[n+]([O-])c2c1)c1cnn(-c2ccccc2)c1 | 37 |  |  | Non-toxic |  |  |  |  |  |  |  |  |  |  |  | 
17 | Cc1c(C(=O)N/N=C/c2c(-c3ccccc3)no[n+]2[O-])no[n+]1[O-] | > 400 | 100 |  | Non-toxic |  | 122 |  |  | 77 |  |  |  |  |  |  | 
18 | Cc1nc2ccccn2c1C(=O)NN | > 400 | 50 | 111 | Non-toxic |  |  |  |  |  |  |  |  |  |  |  | 
19 | Cc1nc2ccccn2c1C(=O)N/N=C/c1ccc2no[n+]([O-])c2c1 | > 400 | 400 |  | Non-toxic |  |  |  |  |  |  | 104 | 76 |  |  |  | 
20 | COc1ccc(/C=N/NC(=O)c2no[n+]([O-])c2C)cc1O | > 400 | 400 |  | Non-toxic | 58 |  |  |  |  |  | 117 | 59 |  |  |  | 
21 | O=C(N/N=C/c1c(-c2ccccc2)no[n+]1[O-])c1cnn(-c2ccccc2)c1 | 42 | 400 |  | Non-toxic |  |  |  |  |  |  | 105 |  |  |  |  | 
22 | Cc1c(C(=O)N/N=C/c2ccc([N+](=O)[O-])s2)no[n+]1[O-] | 68 | 100 |  | Non-toxic |  | 111 |  |  |  |  |  |  |  |  |  | 
23 | Cc1c(C(=O)N/N=C/c2ccc3c(c2)OCO3)no[n+]1[O-] | > 400 | 100 |  | Non-toxic |  | 97 |  |  | 98 |  |  |  |  |  |  | 
24 | O=C(O)c1ccc(/C=N/NC(=O)c2c(-c3ccccc3)no[n+]2[O-])cc1 | > 300 | 50 | 115 | Non-toxic | 53 |  |  |  |  | 50 |  |  | 0 |  |  | 114
